What was measured:
[1] = biological target: T1, Thymidylate synthase (Lactobacillus casei) (UniProt P00469); experiment: Inhibition of Lactobacillus casei thymidylate synthetase using dUMP as substrate at 20 uM preincubated for 5 mins followed by substrate addition relative to control; settings: Lacticaseibacillus casei
T1 sequence (whole entry): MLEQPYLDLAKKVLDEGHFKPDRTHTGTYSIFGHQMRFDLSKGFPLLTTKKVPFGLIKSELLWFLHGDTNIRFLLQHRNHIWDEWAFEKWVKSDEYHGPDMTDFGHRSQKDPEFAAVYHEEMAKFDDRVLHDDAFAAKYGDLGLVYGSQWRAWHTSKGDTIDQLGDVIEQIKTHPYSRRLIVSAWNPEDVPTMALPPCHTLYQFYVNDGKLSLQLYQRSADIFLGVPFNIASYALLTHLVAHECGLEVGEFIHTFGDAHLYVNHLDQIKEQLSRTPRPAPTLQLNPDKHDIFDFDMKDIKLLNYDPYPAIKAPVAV

[2] = Inhibition of coliphage T2 thymidylate synthetase using dUMP as substrate preincubated for 20 mins followed by substrate addition; parameters: species or system Enterobacteria phage T2
How it was run: (§1)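 Enzyme and inhibitor preincubated 20 min at 30 °C in assay mix with 0.11 M 2-mercaptoethanol, 3 × 10^-4 M tetrahydrofolate, 0.012 M formaldehyde and 0.021 M MgCl2. Reaction started by adding dUMP to 4 × 10^-5 M. Enzyme concentrations were 8 × 10^-9 M for L. casei, 8 × 10^-9 M for E. coli (calculated assuming the L. casei turnover number) and 4 × 10^-9 M for T2. Concentration giving 50% inhibition reported.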

[3] = biological target: T1, Thymidylate synthase (Lactobacillus casei); experiment: Inhibition of Lactobacillus casei thymidylate synthetase using dUMP as substrate at 20 uM preincubated for 20 mins followed by substrate addition relative to control; settings: Lacticaseibacillus casei
[4] = Inhibition of Escherichia coli thymidylate synthetase using dUMP as substrate preincubated for 20 mins followed by substrate addition; how it was run: as §1
Thymidylate synthase = biological target: T2, Thymidylate synthase (Lactobacillus casei, UniProt P00469); experiment: Inhibition of Lactobacillus casei thymidylate synthetase using dUMP as substrate preincubated for 20 mins followed by substrate addition; parameters: species or system Lacticaseibacillus casei; how it was run: as §1
T2 sequence (P00469 whole entry): T1 sequence (whole entry)

[5] = Cytotoxicity against human Hep2 cells assessed as growth inhibition; type: functional; settings: HEp-2, read-out: ED50 (the source's name)
[6] = biological target: T1, Thymidylate synthase (Lactobacillus casei); experiment: Inhibition of Lactobacillus casei thymidylate synthetase using dUMP as substrate at 20 uM preincubated for 0 mins followed by substrate addition relative to control; settings: Lacticaseibacillus casei
[7] = biological target: T1, Thymidylate synthase (Lactobacillus casei); experiment: Inhibition of Lactobacillus casei thymidylate synthetase using dUMP as substrate at 20 uM preincubated for 10 mins followed by substrate addition relative to control; settings: Lacticaseibacillus casei
[8] = biological target: T1, Thymidylate synthase (Lactobacillus casei); experiment: Inhibition of Lactobacillus casei thymidylate synthetase using dUMP as substrate at 20 uM preincubated for 40 mins followed by substrate addition relative to control; settings: Lacticaseibacillus casei

SMILES: O=c1[nH]c(=O)n([C@H]2C[C@H](O)[C@@H](CCP(=O)(O)O)O2)cc1F
- inhibition [1]: 45%
- IC50 [2]: 0.06 µM
- inhibition [3]: 75%
- IC50 [4]: 0.6 µM
- IC50 (Thymidylate synthase): 7 µM
- EC50 [5]: 45 µM
- inhibition [6]: 0%
- inhibition [7]: 64%
- inhibition [8]: 85%
